Assay results as given in ChEMBL document CHEMBL3085705, “Design, chemical synthesis of 3-(9H-fluoren-9-yl)pyrrolidine-2,5-dione derivatives and biological activity against enoyl-ACP reductase (InhA) and Mycobacterium tuberculosis” (2013).

Legend:
Type in all cases: functional
[1] = system: Mycobacterium tuberculosis; experiment: Antimicrobial activity against streptomycin, isoniazid, rifampicin, ethambutol, pyrazinamide and ethionammide-resistant Mycobacterium tuberculosis clinical isolate by two-fold serial dilution method
Summary of the method: (§1)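 Compounds dissolved in DMSO. Single colony grown in Middlebrook 7H9 with 0.05% Tween 80 and 10% OADC at 37 °C, no shaking, to ~10^8 CFU/mL (OD600 0.8–1.0). Diluted to ~10^7 CFU/mL; 1 μL streaked onto 7H11 agar (0.5% glycerol, 10% OADC) with two-fold serial compound dilutions. MIC is the lowest concentration inhibiting growth. Repeated three times.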

[2] = system: Mycobacterium tuberculosis; experiment: Antimicrobial activity against streptomycin, isoniazid, rifampicin, ethambutol, pyrazinamide, ethionammide and capreomicinl-resistant Mycobacterium tuberculosis clinical isolate by two-fold serial dilution method; summary of the method: as §1
[3] = system: Mycobacterium tuberculosis; experiment: Antimicrobial activity against streptomycin, isoniazid, rifampicin and ethambutol-resistant Mycobacterium tuberculosis clinical isolate by two-fold serial dilution method; summary of the method: as §1

Measured: MIC

O=C(CC(C(=O)O)C1c2ccccc2-c2ccccc21)Nc1cc(Cl)cc(Cl)c1 (stereo not drawn)
4.7 µM: [1] | [2] | [3]
